T cruzi repl: T. cruzi replication inhibition | AID 1885 | inhibition, % (test concentration not listed) | hit rate 1.4% among 300,000 | T. cruzi beta-gal in NIH3T3, luminescence, 90 h;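 active = mean inhibition across valid replicates above about 55%, limit read from the data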;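 also: signal also drops with host cell toxicity which is not excluded here; 0% = plate median of DMSO wells and 100% = zero luminescence signal; higher percent means less beta-gal luminescence so fewer parasites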
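System: Mouse NIH/3T3 fibroblasts infected with β-gal-expressing T. cruzi Tulahuen C4 | Quantity: NIH/3T3 cells, 5,000 per well | Reagent: 5000 reporter trypomastigotes per well | Dosing: Compound pinned at 50 nL/well, DMSO | Schedule: 3 h host attachment, then at least 90 h co-culture | Detection: GalScreen luminescence, 60 min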
Calb FLC: affects C. albicans growth with fluconazole; C. albicans CaCi-2 + fluconazole, Alamar Blue growth, 48 h; growth inhibition, % (concentration not given with the values); hit rate 0.57% among 300,000; AID 1979;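 active = growth inhibition above about 58% in most replicates, limit read from the data, passing the limit was not always enough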;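 also: all wells also contain fluconazole at 8 µg/ml as a sub-toxic cotreatment; 0% = median of DMSO wells and 100% = median of geldanamycin control wells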
HSF1 inhib: HSF1 inhibition; NIH3T3-HGL HSE-luciferase, MG132-induced, luminescence 8 h; active compounds read low; activity change, negative = inhibition, % at 7.5 µM (by protocol); hit rate 0.77% among 300,000; AID 2098;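 active = more than half of replicate wells show activity change below -50%, luminescence cut by over half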;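 also: luciferase reports HSF-1 transcriptional activity via heat shock element; 0% = median of DMSO wells and -100% = zero luminescence signal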
HSF1 activator: increases HSF-1 driven luciferase reporter signal; AID 504408; NIH3T3-HGL HSF-1 luciferase reporter, MG132, 8 h; 100% = twice DMSO control signal; activation, % at 9 µM; hit rate 1.7% among 300,000;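 active = mean replicate activation of at least 50% with a set share of replicates each reaching 50%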;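 also: 0% = median of the neutral control wells and 100% = twice that signal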
HIF activator: HIF pathway transcriptional activation. U2OS HRE-luciferase reporter, luminescence; normalized: DMSO 0%, desferrioxamine 100%. activation, % at 7.5 µM (by protocol). hit rate 0.32% among 300,000. AID 1910;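 active = mean activation of at least 10% of the iron chelator positive control signal, with at least half of replicates also reaching 10%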
An asterisk follows results filed as active; ? = inconclusive; nt = not tested or not shown. Rows were chosen to be rich in hits. Some 4.4% of all compounds tested hit in one or more screens of this group.

SMILES | T cruzi repl | Calb FLC | HSF1 inhib | HSF1 activator | HIF activator
S=c1[nH]c2ncccc2o1 | -3.1 | 0.6 | 9.7 | -17.9 | 0.1
O=C(CC1(O)C(=O)Nc2ccc(Br)cc21)c1ccc2c(c1)OCO2 (stereo unspecified) | -17.2 | -39.6 | 8.4 | 57.4* | 3.3
CN(C)S(=O)(=O)c1ccc(C(=O)OCCN=C2NS(=O)(=O)c3ccccc32)cc1 | -6.4 | -1.3 | 3.3 | 3.2 | -0.1
O=C1c2ccccc2S(=O)(=O)N1CC1CC(c2ccc(Cl)cc2)=NO1 (stereo unspecified) | 14.4 | 0.5 | 66.1 | 82.3* | 2.6
CC1CCCCN1c1nc(-c2ccncc2)nc2ccccc12 (stereo unspecified) | 59.8* | -2.9 | -13.2 | 7.1 | 0.7
Cc1ccc(-n2cc(CNCCN3CCOC3=O)c(-c3cccc(C)c3)n2)cc1 | -7.2 | -19.2 | 28.1 | 69.0* | 0.1
COc1ccccc1-c1noc(CCC(=O)NC2CCCCC2)n1 | 8.0 | 14.3 | -1.5 | 12.2 | 0.2
Cc1cc2oc(=O)cc(CN3CCN(Cc4ccccc4)CC3)c2cc1Cl | ? | -6.7 | 0.4 | 24.2 | 0.4
CN(Cc1ccccc1)c1nc(N)c([N+](=O)[O-])c(NCc2ccccc2)n1 | 41.3 | 3.5 | 53.8 | 67.1* | -0.4
CCCCCCN(C(=O)CCl)c1ccccc1 | 17.6 | 3.7 | -67.9* | -71.1 | -0.8
CCN(CC)CCCNc1ccc(-c2nnc(-c3ccc(OCC(C)C)cc3)o2)cn1 | 54.9* | 3.7 | -14.4 | -12.0 | -3.6
Cc1ccc(NC(=O)c2ccc(OC(=O)C(C)Oc3ccc(Cl)cc3C)cc2)cc1 (stereo unspecified) | -23.0 | -19.0 | 16.9 | 20.5 | 2.0
O=C(/C=C/c1ccco1)NC(=S)Nc1nc(-c2ccc3ccccc3c2)cs1 | -1.6 | -3.4 | 94.2 | 135.9* | 2.5
CCN(CC)S(=O)(=O)c1ccc(N2CCOCC2)c(NC(=O)c2cc3ccccc3oc2=O)c1 | 12.4 | -21.9 | 27.3 | 68.5* | -0.1
CCCOC1CCCN(C(=O)c2cc(COc3ccc(-n4cncn4)cc3)on2)C1 (stereo unspecified) | -29.9 | 15.9 | 32.2 | 60.1* | 2.5
CCCN1C2CCCC1CC(NC(=O)c1ccc(OC)cc1)C2 (stereo unspecified) | 3.6 | -4.1 | 0.5 | -17.5 | 1.1
CCN(c1ccccc1)S(=O)(=O)c1ccc2c(c1)C(C)(C)C(=O)N2C | 1.8 | -3.5 | 0.3 | 4.0 | -0.3
O=C(CSc1ncnc2c1nnn2Cc1ccc(F)cc1)NC1CCCCC1 | 78.8* | -34.4 | 2.3 | 32.0 | -0.2
COc1cc(C)c(Br)cc1S(=O)(=O)NCCN1CCOCC1 | 3.4 | ? | -8.0 | -4.5 | 0.0
COC(=O)c1ccc(COc2ccccc2/C=C(\C#N)C(=O)Nc2c(C)cc(C)cc2C)cc1 | 47.1 | ? | 68.0 | 93.2* | 0.3
CCOC(=O)Nc1ccc(S(=O)(=O)NC2CCCCC2)cc1 | -1.6 | -25.5 | -5.9 | -1.5 | -0.4
C=CCOc1ccccc1CN1CCCC(CCC(=O)N(C)CCc2ccccn2)C1 (stereo unspecified) | 56.4* | -17.2 | 2.5 | -1.7 | 0.4
c1ccc(CSc2nnc(-c3ccncc3)o2)cc1 | 12.4 | -2.3 | -20.0 | -1.5 | 2.4
COc1cc2c(cc1OC)-c1cc(Nc3ccc4c(c3)OCCO4)nc(=O)n1CC2 | 14.0 | -3.4 | -71.6* | -75.4 | -1.2
Cn1c(CNc2cccc(Cl)c2)nnc1SCC#N | -1.3 | 10.8 | 26.9 | 72.9* | -0.3
SMILES | T cruzi repl | Calb FLC | HSF1 inhib | HSF1 activator | HIF activator
O=C(NCc1ccncc1)c1cc(S(=O)(=O)N2CCOCC2)c(Cl)cc1Cl | -4.8 | 0.4 | -3.9 | -13.1 | 0.0
CCOC(=O)CNC(=O)CSc1nnc(Cn2cnc3ccccc32)n1C | -7.0 | ? | 0.6 | -4.7 | 12.3*
O=C(Cn1ncc(Cl)c(Cl)c1=O)N1CCOCC1 | 27.6 | -4.7 | 24.2 | 15.2 | 3.5
O=[N+]([O-])c1ccc(CN2CCN(Cc3c[nH]c4ccccc34)CC2)cc1 | 55.8* | -20.9 | -5.2 | -3.5 | 0.6
Cc1sc(NC(=O)CSc2nnc(-c3ccccc3)o2)c(C#N)c1C | -0.9 | 28.6 | 26.6 | 43.2 | 1.2
CCOC(=O)c1c(NC(=O)c2ccco2)sc2c1CCCC2 | -0.7 | 5.0 | -3.9 | 0.0 | -0.1
Nc1c(Nc2ccccc2)c2ccccc2oc1=O | -33.6 | -8.9 | 82.2 | 87.8* | -0.9
CSc1ccccc1C(=O)NCCOc1ccccc1C | 2.4 | 3.3 | 3.7 | 28.0 | 0.1
Cc1ccccc1NC(=O)c1ccc(NC(=O)C2CC(=O)OC23CCCCC3)cc1 (stereo unspecified) | -10.6 | -11.8 | 5.4 | 25.1 | -0.1
O=C(Nc1ccc(F)cc1)c1ccccc1 | -24.3 | -1.6 | 28.7 | 64.6* | 1.6
COc1cc(NC(=O)Cn2ncc(Cl)c(Cl)c2=O)c(C)cc1[N+](=O)[O-] | 84.5* | 33.2 | -92.7* | -93.4 | -5.4
Cc1ccccc1CC1(CO)CCCN(C(=O)c2ccc3ncccc3c2)C1 (stereo unspecified) | 20.0 | 16.8 | -3.5 | -1.1 | 1.5
COc1cc(C2SC(C)C(=O)N2CCc2ccccc2)cc(OC)c1OC (stereo unspecified) | -3.7 | 21.1 | 9.7 | 3.8 | -0.2
Cc1ccc(C(=O)Nc2ccccc2-c2ccccc2)cc1S(=O)(=O)Nc1cccc(C)c1C | 62.4* | 18.0 | 7.1 | 15.6 | -0.7
c1cnc(N2CCN(Cc3c[nH]c4ccccc34)CC2)nc1 | 49.9 | 16.3 | 0.4 | 2.1 | 0.2
COc1ccc(N2CCN(C(=O)COC(=O)CCOc3ccc(C(C)(C)C)cc3)CC2)cc1 | -0.3 | -2.2 | -7.2 | -2.7 | -0.2
Cc1cccc(NC(=O)/C(C#N)=C\c2cn(CC(=O)O)c3ccccc23)c1 | -1.3 | -1.2 | -7.6 | -7.7 | -0.1
O=C(NC1CCCC1)c1cc2ccccc2o1 | -22.0 | 13.0 | -4.8 | -2.5 | 3.1
CCOc1ccccc1OCCOCCOc1c(Cl)cccc1Cl | 7.4 | 2.4 | -52.9* | -65.4 | 0.3
COc1ccc(C(=O)Nn2c(SCC(=O)c3ccc(Cl)cc3)nc3ccccc3c2=O)cc1 | 7.5 | -48.5 | -70.7* | -75.4 | -1.3
O=C(O)c1ccc2cc(-c3ccccc3)[nH]c2c1 | -24.4 | -0.8 | -38.6 | -50.6 | 19.9*
COc1ccc2nc(NC(=O)CN3CCOCC3)sc2c1 | -25.1 | -5.9 | -88.6* | -90.7 | 1.2
Cc1cc(C)cc(C(=O)Nc2ccncc2)c1 | 52.2 | ? | -2.5 | 12.9 | -24.2
COc1ccc(Nc2ccnc3ccccc23)cc1 | 13.5 | -5.6 | -23.2 | -21.7 | 2.8
CC(C)COc1ccc(-c2nnc(-c3ccco3)o2)cc1 | 0.1 | 18.9 | -18.3 | -13.8 | -5.9
Nc1ccc(N=Nc2ccccc2O)c(N)c1 | -0.1 | -5.3 | -1.5 | -3.7 | 3.0
